KCC2 mod: KCC2 (human) Cl- transport modulation | Q9H2X9 | KCC2 cells, thallium flux FluoZin-2 fluorescence | B-score of Tl+ flux slope (higher = more flux/activation; lower = inhibition) at 10 µM | 2.2% of 190,000 active | AID 1456;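 active means thallium flux slope and its plate-corrected score both differing from the plate sample mean at a set confidence after two filtering rounds, in either direction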;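 further: slope of fluorescence scaled to starting intensity during 10 to 20 s after thallium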
ROMK primary: modulates human ROMK potassium channel activity; P48048; AID 1918; B-score at 10 µM; Tet-inducible ROMK, thallium flux fluorescence; actives lie on both sides; 2% of 130,000 active;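 active means signal ratio slope over the read window, or its plate-corrected B-score, at least 3 SD from the plate mean, either direction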;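 further: B-score of the F/F0 ratio slope over 7 to 12 s after thallium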
Target sequence (P48048 whole entry, looked up): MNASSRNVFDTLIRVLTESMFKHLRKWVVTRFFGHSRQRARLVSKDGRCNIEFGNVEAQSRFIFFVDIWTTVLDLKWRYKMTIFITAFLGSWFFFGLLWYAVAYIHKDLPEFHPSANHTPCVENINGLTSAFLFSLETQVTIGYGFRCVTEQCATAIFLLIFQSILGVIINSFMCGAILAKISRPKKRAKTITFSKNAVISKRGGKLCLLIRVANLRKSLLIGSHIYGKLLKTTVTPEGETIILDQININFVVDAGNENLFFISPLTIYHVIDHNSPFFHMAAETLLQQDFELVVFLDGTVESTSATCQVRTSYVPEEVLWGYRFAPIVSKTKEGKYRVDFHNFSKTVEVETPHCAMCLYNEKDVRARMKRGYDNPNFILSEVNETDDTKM
RBBP9 inh: inhibitors of human serine hydrolase RBBP9; O75884; AID 1515; 0.2% of 220,000 active; recombinant RBBP9, FP-Rh probe fluorescence polarization; inhibition, % at 7.94 µM;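 active means inhibition above the campaign mean of all tested compounds plus 3 SD, cut at about 14% in these data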
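Test system: recombinant human RBBP9; Timing: 30 min then 45 min, 25 °C; Detection: fluorescence polarization; Control set: RBBP9 with DMSO as uninhibited control, no-protein wells as full inhibition; Compound dosing: one concentration, 7.94 µM nominal, 0.794% DMSO; Probe or stimulus: FP-Rh activity-based probe, 375 nM before mixing.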
NCF1 inh: blocks human p47phox regulatory protein of NADPH oxidases. p47phox/p22phox peptide binding, fluorescence polarization, 2 h. P14598. 0.53% of 220,000 active. inhibition, % at 24.7 µM;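 active means inhibition above about 30%, limit read from the data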
14-3-3 Bad inh: disrupts binding of bovine 14-3-3 zeta to phospho-Bad peptide; AID 781; inhibition, % at 21.7 µM; 0.71% of 220,000 active; TR-FRET 14-3-3zeta/Dy647-pBad peptide displacement, 1 h; P63103;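 active means inhibition above about 70%, limit read from the data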
Target sequence (P63103 whole entry, looked up): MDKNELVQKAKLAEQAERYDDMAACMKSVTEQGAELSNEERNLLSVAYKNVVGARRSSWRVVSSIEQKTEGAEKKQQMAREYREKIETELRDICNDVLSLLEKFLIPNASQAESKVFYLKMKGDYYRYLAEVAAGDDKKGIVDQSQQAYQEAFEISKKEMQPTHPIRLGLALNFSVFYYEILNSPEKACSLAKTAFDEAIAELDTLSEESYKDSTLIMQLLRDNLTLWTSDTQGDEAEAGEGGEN
WT yeast gro inh: growth inhibition of WT yeast, mitochondrial fusion screen; mitochondrial fusion phenotypic screen, WT strain; inhibition, % at 10 µM; 2.1% of 190,000 active; in the data active means inhibition above about 58%; tested in S. cerevisiae
Large screens that a line does not name were inactive; [ ] = another dose, or the depositor's remark. The list is not random: actives were taken first. Their share in the collection is about 5.8%.

CN(C)c1ccc(/C=c2\sc3nc(-c4ccccc4)nn3c2=O)cc1	NCF1 inh 41.6 (no result: KCC2 mod)
Nc1ncc(-c2ccc([N+](=O)[O-])cc2)cn1	NCF1 inh 78 (no result: ROMK primary)
Cc1ccc(NC2Sc3ccccc3NC2=O)cc1Cl (centres undefined)	none (no result: ROMK primary, WT yeast gro inh)
O=C(C[n+]1cccc(/C=N/O)c1)N1CCCc2ccccc21	none
O=C(NCC1(c2ccccc2)CCCC1)C1(c2ccccc2)CCCC1	WT yeast gro inh 83 (no result: ROMK primary)
CCCCC(=O)N(c1ccc(C)c(C)c1)C1C=CS(=O)(=O)C1 (centres undefined)	14-3-3 Bad inh 93 (no result: KCC2 mod)
O=C(Nc1ccc(Cl)cc1)NC1CCCC1Cc1ccco1 (centres undefined)	none
COc1ccc(CNC(=O)c2c(O)c3cccc4c3n(c2=O)CCC4)cc1OC	NCF1 inh 54 (no result: ROMK primary)
O=C(NC(=S)NCCC1=CCCCC1)c1cncc(Br)c1	KCC2 mod 14.9 (no result: ROMK primary)
CCC(NC(=O)Nc1cc(C)on1)(C(F)(F)F)C(F)(F)F	none (no result: ROMK primary, WT yeast gro inh)
CCOc1cc(N2CCOCC2)c(OCC)cc1NS(=O)(=O)c1ccc(Cl)s1	NCF1 inh 59, 14-3-3 Bad inh 83 (no result: ROMK primary)
COc1ccc(/C=C2\CCc3ccccc3C2=O)cc1Cn1nc(C)cc1C	WT yeast gro inh 80
OC1(CNCc2cn[nH]c2-c2cc3ccccc3o2)CCCCC1	none
CCn1ncc(-c2ccnc3cc(C(=O)O)nn23)c1C	14-3-3 Bad inh 70
O=C(Nc1ccc2c(c1)OCCO2)c1cc(-c2ccccc2)nc2ccccc12	none (no result: ROMK primary)
O=C(COc1ccc([N+](=O)[O-])cc1)Nc1ccc(C(=O)Nc2ccccc2C(=O)O)cc1	NCF1 inh 48
COc1ccc(C(=O)Oc2cccnc2)cc1OC	14-3-3 Bad inh 73.1 (no result: KCC2 mod, ROMK primary)
Cc1cccc(C)c1NC(=O)N1C(C(=O)O)CSC1C(=O)O (centres undefined)	NCF1 inh 67 (no result: KCC2 mod, ROMK primary, 14-3-3 Bad inh)
CC(=O)N1N=C(c2cccc(Cl)c2)OC1c1ccc(C(C)C)cc1 (centres undefined)	WT yeast gro inh 78
CC(C)(C)c1ccc(C(=O)c2c[nH]c(C(=O)NCCc3ccccn3)c2)cc1	none
Oc1[nH]c2ccccc2c1N=Nc1ccc(F)cc1	none (no result: ROMK primary)
O=C(CN1CCCC1)N1c2ccccc2Sc2ccc(C(F)(F)F)cc21	none (no result: ROMK primary)
CCNc1c([N+](=O)[O-])ncn1C	none (no result: KCC2 mod)
CCOC(=O)C1=C(COc2ccc(C)cc2)NC(=O)NC1c1cc(C)ccc1C (centres undefined)	NCF1 inh active (no result: ROMK primary)
CCN1C(=O)/C(=C2/Sc3ccccc3N2CC)S/C1=N\c1ncn[nH]1	none
O=C(Nc1cnccc1C(F)(F)F)NC1CCCCC1	none (no result: ROMK primary, WT yeast gro inh)
CCCCn1c(SC(C)C(N)=O)nc2cc(C(=O)OC)ccc2c1=O (centres undefined)	KCC2 mod 9.8 (no result: ROMK primary)
CN(C)C(/C=C/Nc1ccc(Br)cc1)=C(C#N)C#N	none (no result: ROMK primary)
CC(C)C(c1nnnn1C(C)(C)C)N1CCN(c2cccc(Cl)c2)CC1 (centres undefined)	WT yeast gro inh 75
O=C(C1CCCN(S(=O)(=O)c2cccc3nsnc23)C1)N1CC=C(c2ccccc2)CC1 (centres undefined)	ROMK primary -4.3
C/C(=N\Nc1nc(N2CCCCCC2)nc(N2CCCCCC2)n1)c1ccccc1	WT yeast gro inh 65 (no result: ROMK primary)
CC(C)c1ccccc1-n1c(SCc2cc(=O)oc3ccc4ccccc4c23)nnc1-c1cccnc1	none (no result: ROMK primary)
O=c1[nH]c2c(cnn2-c2ccc(Cl)cc2)c(=O)n1-c1cccc(Cl)c1	none (no result: ROMK primary, WT yeast gro inh)
COc1ccccc1-n1c(SCC(=O)N2CCCC2)nnc1-c1ccccc1	none (no result: ROMK primary, WT yeast gro inh)
COc1ccc(N2C(=O)[C@@H]3[C@H](C2=O)[C@H]2c4ccccc4C=CN2[C@@H]3C(C)=O)cc1	ROMK primary -3.56
COc1ccc(OCC(O)CNC(=O)c2c(-c3ccccc3)noc2C)cc1 (centres undefined)	none (no result: ROMK primary, WT yeast gro inh)
C/C(=N\NC(=O)COc1ccc(C(C)(C)C)cc1)c1ccc(-n2ccnc2)cc1	WT yeast gro inh 71
Nc1ccc(C(=O)N/N=C\c2cc(N=Nc3cccc4ccccc34)ccc2O)cc1	14-3-3 Bad inh 77[fluorescence artefact?] (no result: KCC2 mod, ROMK primary)
Cc1scc(-c2n[nH]c(=S)n2Cc2ccccc2)c1C	WT yeast gro inh 70.9 (no result: ROMK primary)
Cc1cccc2nc(-c3ccccc3)nc(N[C@@H](CO)c3ccccc3)c12	14-3-3 Bad inh 76.0[fluorescence artefact?], WT yeast gro inh 65.6
Cc1ccc(CNCC2CCCO2)s1 (centres undefined)	14-3-3 Bad inh 90 (no result: KCC2 mod)
CCc1nnc(NC(=O)Nc2ccccc2OC)s1	WT yeast gro inh 58.5 (no result: ROMK primary)
CC(=O)Nc1cccc(-c2csc(Nc3ccc(Cl)cn3)n2)c1	WT yeast gro inh 76 (no result: ROMK primary)
NC(=O)NCCC1=CCCCC1	WT yeast gro inh 59.4
COCCCNC(=O)CS(=O)(=O)Cc1nc(-c2cccc(OC)c2)oc1C	WT yeast gro inh 75 (no result: KCC2 mod)
CCCCOc1ccc(-c2nc(-c3cccnc3)no2)cc1	14-3-3 Bad inh 160[fluorescence artefact?]
CCC(NC(=O)Nc1ccc(O)cc1)(C(F)(F)F)C(F)(F)F	RBBP9 inh 24 (no result: KCC2 mod)
COc1ccc(/C=N/Nc2ccccn2)cc1O	none (no result: ROMK primary, WT yeast gro inh)
S=C(NCCC1=CCCCC1)NCc1ccco1	WT yeast gro inh 69.0
CC(C)(C)CC(C)(C)NC(=O)/C=C/C(=O)O	none (no result: ROMK primary, WT yeast gro inh)
O=c1c(F)cn(C2CCCO2)c(=O)n1Cc1c(F)cccc1Cl (centres undefined)	none (no result: ROMK primary)
O=C(c1ccccc1)N(Cc1ccc2c(c1)OCO2)Cc1nc2ccccc2c(=O)[nH]1	ROMK primary 3.2
O=c1oc2ccccc2n1CCCCCn1c(=O)oc2ccccc21	none
COc1ccccc1NC(=O)Nc1nnc(CC(=O)Nc2ccccc2)s1	none
NNc1nc2ccc(F)cc2s1	WT yeast gro inh 65 (no result: ROMK primary)
COc1ccc(C=O)cc1CSc1nnc(COc2cccc3cccnc23)o1	WT yeast gro inh 67
O=c1c2c(-c3cccs3)csc2ncn1-c1ccc(Br)cc1	none (no result: ROMK primary)
CCSc1ccc(-c2cccc([N+](=O)[O-])c2)nn1	none
O=C(Cc1ccccc1)Nc1nc(=O)c2ccccc2s1	KCC2 mod 4.1 (no result: ROMK primary)
CCOC(=O)c1c(NC(=O)CSc2nnc(N)s2)sc(C)c1-c1ccc(C)cc1	WT yeast gro inh 78 (no result: ROMK primary)
c1ccc(-c2nc(N3CCCCC3)nc3ccccc23)cc1	WT yeast gro inh 68
CSc1ccccc1NC(=O)CN(C)CC(=O)Nc1cc(C)ccc1C	none (no result: ROMK primary)
Cc1nc(-c2nnc(SCC(=O)Nc3cc(Cl)cc(Cl)c3)n2C)cs1	none (no result: WT yeast gro inh)
COc1ccc(OC)c(NC(=O)C(=O)NNC(=O)COc2ccc(Br)cc2C)c1	KCC2 mod 91, ROMK primary 1.6
CNC(=O)COC(=O)c1ccccc1Nc1ccccc1	none
COc1ccc(OC)c2sc(NC(=O)c3ccc(Cl)s3)nc12	none (no result: KCC2 mod, ROMK primary)
CCOc1ccc(N2C(=O)c3ccc(C(=O)OCC(=O)N(CC)C4CCS(=O)(=O)C4)cc3C2=O)cc1 (centres undefined)	NCF1 inh 44
O=C(c1nnsc1S(=O)(=O)c1ccc(Cl)cc1)N1CCOCC1	none
